Experimental data as given in ChEMBL document CHEMBL5331142, “Novel 1,4-Dihydropyridines as Specific Binders and Activators of SIRT3 Impair Cell Viability and Clonogenicity and Downregulate Hypoxia-Induced Targets in Cancer Cells” (J Med Chem, 2023).
The source made the active and inactive calls. The calls are words filed in the database; no cut-off is given here.

Experiments:
[1] = test system: MDA-MB-231; assay: Downregulation of COL1A2 gene expression in human MDA-MB-231 cells at 50 uM incubated for 48 hrs by qRT-PCR analysis; assay type: functional, cell-based
Outline: (§1)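 MDA-MB-231 cells treated with 50 μM compound for 48 h under normoxia, DMSO vehicle control. qRT-PCR quantified by the 2(−ΔCt) method as fold of control, mean ± SEM. Three independent experiments.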

[2] = test system: MDA-MB-231; assay: Downregulation of ZEB1 gene expression in human MDA-MB-231 cells at 50 uM incubated for 48 hrs under hypoxia condition by qRT-PCR analysis; assay type: functional, cell-based
Outline: (§2)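 MDA-MB-231 cells pretreated with 200 μM CoCl2 to induce hypoxia, then exposed to 50 μM compound for 48 h with CoCl2 maintained. qRT-PCR by the 2(−ΔCt) method vs DMSO control, mean ± SEM. Four independent experiments.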

[3] = test system: CAL-62; assay: Anticancer activity against human CAL-62 cells assessed as reduction in cell viability at 50 uM incubated for 24 to 48 hrs under hypoxia condition by trypan blue exclusion assay; assay type: functional, cell-based; settings: time 24-48 hrs, TDE = time-dependent effect
Outline: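 CAL-62 cells in RPMI 1640 with 10% FBS, treated with 50 μM compound (DMSO) for 24 and 48 h. Hypoxia induced with 200 μM CoCl2, kept in the medium during treatment. Viable cells counted by 0.4% trypan blue staining on a hemocytometer.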

[4] = test system: MDA-MB-231; assay: Downregulation of MMP2 gene expression in human MDA-MB-231 cells at 50 uM incubated for 48 hrs under hypoxia condition by qRT-PCR analysis; assay type: functional, cell-based; outline: as §2
[5] = test system: MDA-MB-231; assay: Downregulation of SNAIL gene expression in human MDA-MB-231 cells at 50 uM incubated for 48 hrs by qRT-PCR analysis; assay type: functional, cell-based; outline: as §1
[6] = test system: CAL-62; assay: Downregulation of EPAS-1 expression in human CAL-62 cells at 50 uM incubated for 48 hrs under hypoxia condition by Western blot analysis; assay type: functional, cell-based
Outline: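 CAL-62 or MDA-MB-231 cells made hypoxic with 200 μM CoCl2 for 24 h, then treated with 50 μM compound for 48 h with CoCl2 retained. Lysates (15 or 50 μg protein) immunoblotted for HIF-1α, EPAS-1 or CA-IX with ACTB, ECL detection. 3-TYP (1 μM) as control.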

[7] = target: T1, NAD-dependent protein deacetylase sirtuin-1 (Homo sapiens) (UniProt Q96EB6); assay: Activation of N-terminal his-tagged human SIRT1 expressed in Escherichia coli at 10 uM using p53-acK381 as substrate in presence of NAD+ by NADH oxidation-coupled enzymatic assay
T1 sequence (whole entry): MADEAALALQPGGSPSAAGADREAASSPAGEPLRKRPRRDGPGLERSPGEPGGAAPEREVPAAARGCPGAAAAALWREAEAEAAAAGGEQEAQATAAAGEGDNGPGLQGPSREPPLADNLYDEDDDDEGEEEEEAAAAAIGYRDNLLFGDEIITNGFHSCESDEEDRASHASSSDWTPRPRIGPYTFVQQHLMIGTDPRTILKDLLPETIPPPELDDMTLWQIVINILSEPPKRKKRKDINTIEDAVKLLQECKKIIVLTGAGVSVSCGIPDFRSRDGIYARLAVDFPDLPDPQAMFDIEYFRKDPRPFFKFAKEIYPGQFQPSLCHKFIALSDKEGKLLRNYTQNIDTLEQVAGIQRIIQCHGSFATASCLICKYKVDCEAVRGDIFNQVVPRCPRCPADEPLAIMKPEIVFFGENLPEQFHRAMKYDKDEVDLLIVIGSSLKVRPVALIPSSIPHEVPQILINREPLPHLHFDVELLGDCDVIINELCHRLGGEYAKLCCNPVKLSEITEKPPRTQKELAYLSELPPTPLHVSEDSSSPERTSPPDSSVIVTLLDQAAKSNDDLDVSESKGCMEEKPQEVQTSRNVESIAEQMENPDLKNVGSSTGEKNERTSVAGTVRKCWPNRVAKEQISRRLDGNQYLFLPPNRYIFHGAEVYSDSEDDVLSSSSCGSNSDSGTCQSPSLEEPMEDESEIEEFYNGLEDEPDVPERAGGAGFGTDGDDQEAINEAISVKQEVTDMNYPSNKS
Outline: (§3)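 Coupled PncA/GDH deacylation assay following NADPH oxidation to NADP+. 1.5 μM sirtuin, 50 μM substrate peptide, 100 μM NAD+, compound at 10 μM, 5% final DMSO. Isoform-specific physiological substrates: p53-acK381 (SIRT1), […] (SIRT2), ACS2-acK642 (SIRT3), CPS1-succK537 (SIRT5). Sirtuins expressed in E. coli, Ni-NTA purified, tag cleaved, then size-exclusion chromatography.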

[8] = target: T2, NAD-dependent protein deacetylase sirtuin-2 (Homo sapiens) (UniProt Q8IXJ6); assay: Activation of N-terminal his-tagged human SIRT2 (43 to 356 residues) expressed in Escherichia coli at 10 uM using p53-acK381 as substrate in presence of NAD+ by NADH oxidation-coupled enzymatic assay
T2 sequence (whole entry): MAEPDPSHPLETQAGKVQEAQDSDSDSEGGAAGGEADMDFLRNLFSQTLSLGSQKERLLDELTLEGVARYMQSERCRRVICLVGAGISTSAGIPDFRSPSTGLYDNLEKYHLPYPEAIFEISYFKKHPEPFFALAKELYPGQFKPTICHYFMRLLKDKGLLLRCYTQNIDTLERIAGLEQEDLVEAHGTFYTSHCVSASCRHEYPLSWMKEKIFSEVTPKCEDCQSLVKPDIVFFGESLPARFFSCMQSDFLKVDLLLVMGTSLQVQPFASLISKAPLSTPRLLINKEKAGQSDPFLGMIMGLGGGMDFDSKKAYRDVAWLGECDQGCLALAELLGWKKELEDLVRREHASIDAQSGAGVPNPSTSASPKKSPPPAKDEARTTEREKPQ

[9] = test system: MDA-MB-231; assay: Downregulation of SNAIL gene expression in human MDA-MB-231 cells at 50 uM incubated for 48 hrs under hypoxia condition by qRT-PCR analysis; assay type: functional, cell-based; outline: as §2
[10] = target: T3, NAD-dependent protein deacetylase sirtuin-3, mitochondrial (Homo sapiens) (UniProt Q9NTG7); assay: Activation of N-terminal his-tagged human SIRT3 (114 to 380 residues) deacylation activity expressed in Escherichia coli at 10 uM using ACS2-acK642 as substrate in presence of NAD+ by NADH oxidation-coupled enzymatic assay; settings: filed as activator; outline: as §3
T3 sequence (whole entry): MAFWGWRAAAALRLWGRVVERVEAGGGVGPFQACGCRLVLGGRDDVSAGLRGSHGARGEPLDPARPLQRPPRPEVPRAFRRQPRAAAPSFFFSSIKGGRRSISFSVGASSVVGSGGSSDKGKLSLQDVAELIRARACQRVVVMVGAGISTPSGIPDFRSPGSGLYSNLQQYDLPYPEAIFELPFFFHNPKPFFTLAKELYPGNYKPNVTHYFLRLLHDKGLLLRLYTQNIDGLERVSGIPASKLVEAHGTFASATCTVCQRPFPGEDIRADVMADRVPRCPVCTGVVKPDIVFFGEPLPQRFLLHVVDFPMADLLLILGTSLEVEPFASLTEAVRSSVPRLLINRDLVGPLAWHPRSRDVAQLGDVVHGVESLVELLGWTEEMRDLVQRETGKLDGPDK

| SMILES | Activity [1] | Activity [2] | Activity [3] | Activity [4] | Activity [5] | Activity [6] | Activity [7] | Activity [8] | Activity [9] | Activity [10] [%] |
| --- | --- | --- | --- | --- | --- | --- | --- | --- | --- | --- |
| CCOC(=O)C1=CN(C(=O)c2cc(OC)cc(OC)c2)C=C(C(=O)OCC)C1c1ccccc1 | Active | Active | Tde | Active | Active | Active | inactive | inactive | Active | 149 |
| CCOC(=O)C1=CN(C(=O)c2ccc(OC)c(OC)c2)C=C(C(=O)OCC)C1c1ccccc1 | Active | Active | Tde | Active | Active | Active | inactive | inactive | Active | 158 |
